Measured values pooled from the literature.
Protocols differ between the studies behind these lines. Converted amounts (≈) assume the structure as drawn.

`OC(Cn1cncn1)(Cn1cncn1)c1ccc(F)cc1F` has an MIC of over 64 µg/mL (Aspergillus fumigatus; microbial growth, broth dilution; AF293; 48 h).
With `Cc1c2c(nn1C)CSCc1cc(n(C)n1)CSc1cc(c3ccccc3c1)OCCCc1c(C(=O)O)n(C)c3c-2c(Cl)ccc13` the MIC50 was 25 µM (Enterococcus faecalis; microbial growth, broth dilution; clinical isolate).
With `C/C(=N\C1CCCCC1/N=C(\C)c1c(O)c2ccccc2oc1=O)c1c(O)c2ccccc2oc1=O` (centres unmarked) the MIC was 31.2 µg/mL (Aspergillus glaucus; microbial growth, broth dilution; 48 h).
The MIC of `CC1(C)S[C@@H]2[C@H](NC(=O)[C@H](N)c3ccccc3)C(=O)N2[C@H]1C(=O)O` is reported as 0.5 µg/mL (Enterococcus faecalis; microbial growth, broth dilution; ATCC19433; 12 h).
With `S=C(NN=Cc1ccc(Br)cc1)Nc1cccnc1` the IC50 was 627 µM (Leishmania major; parasite growth; J774.A1; 72 h, intracellular, amastigote).
`CN[C@H](CC(C)C)C(=O)N[C@H]1C(=O)N[C@@H](CC(N)=O)C(=O)N[C@H]2C(=O)N[C@H]3C(=O)N[C@H](C(=O)N[C@H](C(=O)O)c4cc(O)cc(O)c4-c4cc3ccc4O)[C@H](O)c3ccc(c(Cl)c3)Oc3cc2cc(c3O[C@@H]2O[C@H](CO)[C@@H](O)[C@H](O)[C@H]2O[C@H]2C[C@](C)(N)[C@H](O)[C@H](C)O2)Oc2ccc(cc2Cl)[C@H]1O` gave an MIC50 of 2 µg/mL (Enterococcus faecalis; microbial growth, broth dilution; clinical isolate).
For `CNC(=S)NN=Cc1ccc(OC)c(OC)c1`, the IC50 was 54.3 µM (Leishmania major; parasite growth, MTT; 72 h, promastigote).
`OC(Cn1cncn1)(Cn1cncn1)c1ccc(F)cc1F` has an MIC of 4 µg/mL (Aspergillus fumigatus; microbial growth, broth dilution).
`CN1CCN(c2ccc(-c3ccc4c(Nc5cnccn5)cnnc4c3)cc2)CC1` gave an EC50 of over 25 µM (Leishmania major; parasite growth; intracellular, amastigote).
With `COc1ccc(C=NNC(=S)Nc2cccnc2)cc1OC` the IC50 was 1080 µM (Leishmania major; parasite growth, MTT; 72 h, promastigote).
`CC1(C)S[C@@H]2[C@H](NC(=O)[C@H](N)c3ccccc3)C(=O)N2[C@H]1C(=O)O` gave an MIC of 64 µg/mL (Enterococcus faecalis; microbial growth, agar dilution; ATCC29212).
`C/C(=N\c1nc(N)nc(/N=C(\C)c2c(O)c3ccccc3oc2=O)n1)c1c(O)c2ccccc2oc1=O` has an MIC of 31.2 µg/mL (Aspergillus glaucus; microbial growth, broth dilution; 48 h).
For `COc1ccc(Nc2cnnc3ccc(-c4ccc(N5CCN(C)CC5)cc4)cc23)cc1Cl`, the EC50 was over 22 µM (Leishmania major; parasite growth; intracellular, amastigote).
`C/C(=N\C(=O)/N=C(\C)c1c(O)c2ccccc2oc1=O)c1c(O)c2ccccc2oc1=O` gave an MIC of 62.5 µg/mL (Aspergillus glaucus; microbial growth, broth dilution; 48 h).
`CC[C@H]1OC(=O)[C@H](C)[C@@H](O[C@H]2C[C@@](C)(OC)[C@@H](O)[C@H](C)O2)[C@H](C)[C@@H](O[C@@H]2O[C@H](C)C[C@H](N(C)C)[C@H]2O)[C@](C)(O)C[C@@H](C)/C(=N\OCOCCOC)[C@H](C)[C@@H](O)[C@]1(C)O` gave an MIC of 128 µg/mL (Enterococcus faecalis; microbial growth, agar dilution; ATCC29212).
For `CNC(=S)NN=Cc1ccc(F)cc1`, the IC50 was 319 µM (Leishmania major; parasite growth; J774.A1; 72 h, intracellular, amastigote).
`C/C(=N\CCNCC/N=C(\C)c1c(O)c2ccccc2oc1=O)c1c(O)c2ccccc2oc1=O` has an MIC of 31.2 µg/mL (Aspergillus glaucus; microbial growth, broth dilution; 48 h).
For `Cc1ccc(Nc2cnnc3cc(-c4ccc(N5CCN(C)CC5)cc4)ccc23)cn1`, the EC50 was over 24 µM (Leishmania major; parasite growth; intracellular, amastigote).
The MIC of `CC(=O)N1CCN(c2ccc(OCC3COC(Cn4ccnc4)(c4ccc(Cl)cc4Cl)O3)cc2)CC1` (centres unmarked) is reported as 7.8 µg/mL (Aspergillus glaucus; microbial growth, broth dilution; 48 h).
`CC(=O)NC[C@H]1CN(c2ccc(N3CCOCC3)c(F)c2)C(=O)O1` gave an MIC90 of 1 µg/mL (≈ 2.96 µM) (Enterococcus faecalis; microbial growth, broth dilution; clinical isolate).
With `CN1CCN(c2ncc(-c3ccc4nncc(Nc5cnccn5)c4c3)cn2)CC1` the EC50 was over 5 µM (Leishmania major; parasite growth; intracellular, amastigote).
`COc1c(N2C[C@@H]3CCCN[C@@H]3C2)c(F)cc2c(=O)c(C(=O)O)cn(C3CC3)c12` has an MIC90 of 1 µg/mL (≈ 2.49 µM) (Enterococcus faecalis; microbial growth, broth dilution; clinical isolate).
`C[C@@H]1[C@H](O)[C@@H](C)/C=C/C=C/C=C/C=C/C=C/C=C/C=C/[C@H](O[C@@H]2O[C@H](C)[C@@H](O)[C@H](N)[C@@H]2O)C[C@@H]2O[C@](O)(C[C@@H](O)C[C@@H](O)[C@H](O)CC[C@@H](O)C[C@@H](O)CC(=O)O[C@H]1C)C[C@H](O)[C@H]2C(=O)O` has an IC50 of 17.5 µM (Leishmania major; parasite growth; J774.A1; 72 h, intracellular, amastigote).
The MIC90 of `C=C[C@]1(C)C[C@@H](OC(=O)CS[C@@H]2C[C@H]3CC[C@@H](C2)N3C)[C@]2(C)[C@H](C)CC[C@]3(CCC(=O)[C@H]32)[C@@H](C)[C@@H]1O` is reported as over 128 µg/mL (Enterococcus faecalis; microbial growth; clinical isolate).
For `Cc1ccc(Nc2cnnc3cc(-c4cnc(N5CCCN(C)CC5)nc4)ccc23)cn1`, the EC50 was over 23 µM (Leishmania major; parasite growth; intracellular, amastigote).
`COc1ccc(C=NNC(=S)Nc2cccnc2)cc1` has an IC50 of 1000 µM (Leishmania major; parasite growth, MTT; 72 h, promastigote).
For `CN1CCCN(c2ncc(-c3ccc4nncc(Nc5cnccn5)c4c3)cn2)CC1`, the EC50 was over 24 µM (Leishmania major; parasite growth; intracellular, amastigote).
`CCCCCCCCN=c1ccn(CCCCCCCCCCn2ccc(=NCCCCCCCC)cc2)cc1` has an MIC of 0.5 µM (Enterococcus faecalis; microbial growth).
`CN1CCN(c2ccc(-c3ccc4c(Nc5ncccn5)cnnc4c3)cc2)CC1` has an EC50 of over 12.6 µM (Leishmania major; parasite growth; intracellular, amastigote).
With `CNC(=S)NN=Cc1ccc(C)cc1` the IC50 was 938 µM (Leishmania major; parasite growth, MTT; 72 h, promastigote).
`CN1CCN(c2ncc(-c3ccc4c(Nc5ncccn5)cnnc4c3)cn2)CC1` gave an EC50 of over 25 µM (Leishmania major; parasite growth; intracellular, amastigote).
`CNC(=S)NN=Cc1ccc([N+](=O)[O-])cc1` gave an IC50 of 177 µM (Leishmania major; parasite growth; J774.A1; 72 h, intracellular, amastigote).
